Measurements published in ChEMBL document CHEMBL1833835, “Synthesis and evaluation of the anti parasitic activity of aromatic nitro compounds” (Eur J Med Chem, 2011).

Legend:
Trypanosoma cruzi [1] = experiment: Trypanocidal activity against intracellular amastigote form of Trypanosoma cruzi Tulahuen expressing beta-galactosidase infected in mouse L929 cells after 7 days by microplate reader analysis; assay type: functional, organism-based; conditions: L929, 168 h
Trypanosoma cruzi [2] = experiment: Trypanocidal activity against intracellular trypomastigote form of Trypanosoma cruzi Tulahuen expressing beta-galactosidase infected in mouse L929 cells after 7 days by microplate reader analysis; assay type: functional, organism-based; conditions: L929, 168 h
Leishmania amazonensis = experiment: Antiparasitic activity against promastigote form of Leishmania amazonensis IFLA/BR/67/PH8 after 48 hrs by MTT assay; assay type: functional, organism-based; conditions: IFLA/BR/67/PH8, 48 h
How it was run: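 Promastigotes kept at 23 °C in Schneider's medium with 20% heat-inactivated FCS, pH 7.2; plated at 1 × 10⁷/well. Screening at 100 µM in triplicate, then six-point dilutions in duplicate for compounds exceeding 50% inhibition. After 48 h, MTT added for 4 h, stopped with isopropanol/SDS, OD 570 nm read; IC50 from curve; three independent experiments.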

PBMC = experiment: Inhibition of cell proliferation of phytohemagglutinin-induced human PBMC; assay type: cell-based
[3] = Selectivity index, ratio of IC50 for human PBMC to IC50 for Leishmania amazonensis IFLA/BR/67/PH8
How it was run: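 Ratio of PBMC proliferation IC50 (PHA-stimulated, MTT, 48 h) to promastigote IC50 (MTT, 48 h).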

| Structure (SMILES) | IC50 (Trypanosoma cruzi [1]) [µM] | IC50 (Trypanosoma cruzi [2]) [µM] | IC50 (Leishmania amazonensis) [µM] | IC50 (PBMC) [µM] | Ratio IC50 [3] |
| --- | --- | --- | --- | --- | --- |
| O=C(O)c1ccc(CBr)c([N+](=O)[O-])c1 | > 1000 | > 500 | > 100 | 344 | <3.4 |
| O=C(NCCO)c1ccc(CBr)c([N+](=O)[O-])c1 | > 1000 |  | 23.1 | 53.9 | 2.3 |
| COC(=O)c1ccc(CBr)c([N+](=O)[O-])c1 | > 1000 | > 500 | 39.3 | 44.1 | 1.1 |
| O=C(O)c1ccc(CO)c([N+](=O)[O-])c1 | > 1000 |  | > 100 |  |  |
| O=C(NCCO)c1ccc(CCl)c([N+](=O)[O-])c1 | > 1000 |  | 59.5 | 960 | 16.1 |
| O=C(Cn1ccnc1[N+](=O)[O-])NCc1ccccc1 [BENZNIDAZOLE] | 3.8 |  |  |  |  |
| O=C(O)c1ccc(CBr)cc1 | > 1000 | > 500 | > 100 | 88.8 | <0.9 |
| O=C(NCCCl)c1ccc(CCl)c([N+](=O)[O-])c1 | > 1000 |  | 50.6 | 1100 | 21.7 |
| O=C(NCCO)c1ccc(CCl)cc1 | > 1000 |  | > 100 | 330 | <3.3 |
